In ChEMBL document CHEMBL4689842, “EUbOPEN Chemogenomics Library wave 1” (2021):

Tested on: HEK-293T
Experiment: Multiplex assay against HEK293T;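 for Population Tubulin-Different-Phenotype (%): share of the cells with healthy nuclei that show this phenotype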
Assay type: toxicity, cell-based
Settings: human
Summary of the method: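 Four dyes were applied at seeding to live cells: Hoechst33342, BioTracker Green Microtubule Cytoskeleton Dye, MitoTracker Red and Annexin V Alexa Fluor 680. Imaging after compound addition used a CQ1 microscope at 37°C and 5% CO2. CellPathfinder machine-learning gating then sorted cells into Hoechst high-intensity objects or normal cells, normal cells into healthy, pyknosed or fragmented nuclei, and pyknosed cells into mitotic or apoptotic, with tubulin, mitochondrial-mass and membrane-permeability phenotypes given as per cents of healthy-nucleus cells.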

[1] = 12 h, 1 µM, compound concentration 1 uM, replicate 1
[2] = 12 h, 1 µM, compound concentration 1 uM, replicate 2
[3] = 12 h, 10 µM, compound concentration 10 uM, replicate 1
[4] = 12 h, 10 µM, compound concentration 10 uM, replicate 2
[5] = 24 h, 1 µM, compound concentration 1 uM, replicate 1
[6] = 24 h, 1 µM, compound concentration 1 uM, replicate 2
[7] = 24 h, 10 µM, compound concentration 10 uM, replicate 1
[8] = 24 h, 10 µM, compound concentration 10 uM, replicate 2

Cc1ccc(NC(=O)Nc2cc(C(F)(F)F)ccc2F)cc1Nc1ccc2c(c1)NC(=O)/C2=C\c1ccc[nH]1
Population Apoptotic (%) [1]: 13%
Population Fragmented Nuclei (%) [1]: 19%
Population Healthy Nuclei (%) [1]: 28%
Population Hoechst High Intensity Objects (%) [1]: 16%
Population Membrane Permeable-Phenotype (%) [1]: 59%
Population Mitochondria Different-Phenotype (%) [1]: 0%
Population Mitotic Cells (%) [1]: 86%
Population Normal (%) [1]: 83%
Population Pyknosed Nuclei (%) [1]: 51%
Population Tubulin-Different-Phenotype (%) [1]: 28%
Total Cell Count [1]: 644
Population Apoptotic (%) [2]: 2%
Population Fragmented Nuclei (%) [2]: 2%
Population Healthy Nuclei (%) [2]: 83%
Population Hoechst High Intensity Objects (%) [2]: 2%
Population Mitotic Cells (%) [2]: 97%
Population Normal (%) [2]: 97%
Population Pyknosed Nuclei (%) [2]: 13%
Population Tubulin-Different-Phenotype (%) [2]: 50%
Total Cell Count [2]: 1372
Population Apoptotic (%) [3]: 14%
Population Fragmented Nuclei (%) [3]: 10%
Population Healthy Nuclei (%) [3]: 68%
Population Hoechst High Intensity Objects (%) [3]: 6%
Population Membrane Permeable-Phenotype (%) [3]: 1%
Population Mitochondria Different-Phenotype (%) [3]: 3%
Population Mitotic Cells (%) [3]: 85%
Population Normal (%) [3]: 93%
Population Pyknosed Nuclei (%) [3]: 21%
Population Tubulin-Different-Phenotype (%) [3]: 0%
Total Cell Count [3]: 577
Population Apoptotic (%) [4]: 4%
Population Fragmented Nuclei (%) [4]: 7%
Population Healthy Nuclei (%) [4]: 87%
Population Hoechst High Intensity Objects (%) [4]: 2%
Population Mitochondria Different-Phenotype (%) [4]: 5%
Population Mitotic Cells (%) [4]: 95%
Population Normal (%) [4]: 97%
Population Pyknosed Nuclei (%) [4]: 5%
Population Tubulin-Different-Phenotype (%) [4]: 2%
Total Cell Count [4]: 1471
Population Apoptotic (%) [5]: 15%
Population Fragmented Nuclei (%) [5]: 20%
Population Healthy Nuclei (%) [5]: 34%
Population Hoechst High Intensity Objects (%) [5]: 14%
Population Membrane Permeable-Phenotype (%) [5]: 47%
Population Mitochondria Different-Phenotype (%) [5]: 0%
Population Mitotic Cells (%) [5]: 84%
Population Normal (%) [5]: 85%
Population Pyknosed Nuclei (%) [5]: 45%
Population Tubulin-Different-Phenotype (%) [5]: 33%
Total Cell Count [5]: 618
Population Apoptotic (%) [6]: 3%
Population Fragmented Nuclei (%) [6]: 4%
Population Healthy Nuclei (%) [6]: 82%
Population Hoechst High Intensity Objects (%) [6]: 4%
Population Membrane Permeable-Phenotype (%) [6]: 52%
Population Mitotic Cells (%) [6]: 96%
Population Normal (%) [6]: 95%
Population Pyknosed Nuclei (%) [6]: 13%
Population Tubulin-Different-Phenotype (%) [6]: 68%
Total Cell Count [6]: 1297
Population Apoptotic (%) [7]: 14%
Population Fragmented Nuclei (%) [7]: 7%
Population Healthy Nuclei (%) [7]: 82%
Population Hoechst High Intensity Objects (%) [7]: 2%
Population Membrane Permeable-Phenotype (%) [7]: 2%
Population Mitochondria Different-Phenotype (%) [7]: 1%
Population Mitotic Cells (%) [7]: 85%
Population Normal (%) [7]: 97%
Population Pyknosed Nuclei (%) [7]: 10%
Population Tubulin-Different-Phenotype (%) [7]: 1%
Total Cell Count [7]: 682
Population Apoptotic (%) [8]: 0%
Population Fragmented Nuclei (%) [8]: 18%
Population Healthy Nuclei (%) [8]: 79%
Population Hoechst High Intensity Objects (%) [8]: 3%
Population Membrane Permeable-Phenotype (%) [8]: 3%
Population Mitochondria Different-Phenotype (%) [8]: 0%
Population Mitotic Cells (%) [8]: 100%
Population Normal (%) [8]: 96%
Population Pyknosed Nuclei (%) [8]: 2%
Population Tubulin-Different-Phenotype (%) [8]: 2%
Total Cell Count [8]: 2446
